High-throughput results: PubChem BioAssay, Broad Institute
The list is a sample of the results.
PGC1a acetyl up: compounds raising PGC1a acetylation signal, primary screen, PGC1a modulator project, cell-based, U2OS, AlphaScreen, signal-increasing mode. 350,000 tested, 0.21% active. overnight. activation, % at 15.6 µM;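 active means every replicate reaching activation of at least 50%, whatever the mean replicate activation; inconclusive means replicates that disagree or another doubt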;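 further: hits raise the AlphaScreen acetylation signal above neutral controls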
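detection = AlphaScreen lysate read | assay system = U2OS cells expressing flag-PGC1a plus GCN5 | input = 7000 cells/well | dosing = one concentration | times = compound overnight at 37 °C, each detection step 1 h RT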
G6PC hep suppr: suppressors of forskolin-stimulated G6PC mRNA, dose response, PGC-1a acetylation activator project, cell-based, hepatocytes, RT-qPCR, cherry-picked samples; G6PC suppression (normalized activity, % of positive control; higher = more suppression), % at 26 µM; primary mouse hepatocytes; 240 tested, under 10 active; shares compounds with PGC1a acetyl up;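 active means dose curves showing G6PC suppression whose half-maximal dose is at most twice the top valid dose; inconclusive means flat curves with moderate negative activity, or unreliable fits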;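 further: G6PC expression relative to GAPDH housekeeping gene as delta delta Ct; 0% = median of neutral control wells and 100% = median of positive control wells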
Hep PCK1 suppr: suppression of PCK1 mRNA in primary hepatocytes, dose response, PGC-1a acetylation activator project, cell-based, primary mouse hepatocytes, RT-qPCR, cherry-pick. shares compounds with PGC1a acetyl up. forskolin-stimulated. PCK1 expression decrease, unspecified at 26 µM. 230 tested, under 10 active;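 active means compounds lowering PCK1 expression whose fitted half-maximal concentration is at most twice the top tested dose; inconclusive means flat fit with moderate opposite-direction effect, or poor fit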;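 further: values are delta delta Ct of PCK1 relative to GAPDH; higher delta delta Ct means lower PCK1 expression so positive values indicate hits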
PGC1a hep suppr: suppression of PGC-1a mRNA in primary hepatocytes, dose response, PGC-1a acetylation activator project, cell-based, primary mouse hepatocytes, RT-qPCR, cherry-pick. shares compounds with PGC1a acetyl up. PGC-1a mRNA qPCR, forskolin; top dose 26 µM. max activity (PGC-1a expression decrease), %. 240 tested, under 10 active;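 active means compound lowering PGC-1a expression with fitted half-maximal concentration at most twice its top tested dose; inconclusive means flat curve with moderate opposite-direction effect, or poor fit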;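 further: 0% = neutral control wells median and 100% = positive control wells median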
Numbers without * were called inactive; [ ] = remark or other dose.

What do the screens show for `O=C(Cc1ccc(Cl)cc1)c1c[nH]c(C(=O)NCc2cccnc2)c1`?
PGC1a acetyl up: 64.6*; G6PC hep suppr: 127.0; Hep PCK1 suppr: 233; PGC1a hep suppr: 51.6

Results for CCCCCSc1nnc(C)c(=O)[nH]1 ?
PGC1a acetyl up: -90.6

How did CS(=O)(=O)Nc1ccc2c(c1)[C@@H]1C[C@H](CC(=O)N3CCc4ccccc4C3)O[C@@H](CO)[C@@H]1O2 do in these assays?
PGC1a acetyl up: -40.7

How did CC1CCCN(S(=O)(=O)c2ccc3c(c2)n(C)c(=O)c(=O)n3C)C1 (configuration not stated) do in these assays?
PGC1a acetyl up: -49.1

What do the screens show for `O=[N+]([O-])c1nn(-c2ccc(Cl)cc2)n(O)c1=NCc1ccncc1`?
PGC1a acetyl up: -45.7

How did COc1cc(CN2CCCC(CO)(Cc3cccc(Cl)c3)C2)cc2c1OCO2 (configuration not stated) do in these assays?
PGC1a acetyl up: -44.5; G6PC hep suppr: -15.8[8 µM]; Hep PCK1 suppr: 165; PGC1a hep suppr: 85.6

Results for O=C(NC1CCCCCCC1O)c1ccccc1 (configuration not stated) ?
PGC1a acetyl up: -57.1

How did O=C(CN1CCC(n2nnc3ccccc32)CC1)NCc1cccs1 do in these assays?
PGC1a acetyl up: 191.8*; G6PC hep suppr: -14.8; Hep PCK1 suppr: -21.8; PGC1a hep suppr: 33.1

Results for CCC(CC)C(=O)c1c[nH]c(C(=O)NCc2ccccc2)c1 ?
PGC1a acetyl up: inconclusive; G6PC hep suppr: -46.5; Hep PCK1 suppr: -8.76; PGC1a hep suppr: 37.0

Results for COc1ccc(NC(=O)N(C)C[C@@H]2OCCCC[C@@H](C)Oc3ccc(NC(=O)Cc4ccccc4)cc3C(=O)N([C@H](C)CO)C[C@@H]2C)cc1 ?
PGC1a acetyl up: -51.2

Results for Cn1nc(-c2ccccn2)nc2c(=O)n(C)c(=O)nc1-2 ?
PGC1a acetyl up: -79.6

What do the screens show for `Cc1ccc2[nH]cc(C(=O)CN3CCN(c4ccccc4F)CC3)c2c1`?
PGC1a acetyl up: -48.0; G6PC hep suppr: -39.3[8 µM]; Hep PCK1 suppr: -17.6; PGC1a hep suppr: 25.4

Results for COc1ccc(C(=O)N/C(=C/c2cccs2)C(=O)NC(C)(C)C)cc1OC ?
PGC1a acetyl up: -67.2

Results for CCOC(=O)C1CCCN(S(=O)(=O)c2ccc3c(c2)NC(=O)CO3)C1 (configuration not stated) ?
PGC1a acetyl up: 92.1*; G6PC hep suppr: -22.9; PGC1a hep suppr: inconclusive

What do the screens show for `OC[C@@H]1[C@H](c2ccc(C#CC3CCCC3)cc2)[C@H]2CN(CCC(F)(F)F)CCCCN12`?
PGC1a acetyl up: -80.5

Results for Cc1ccc(OCC(=O)N2CC(C)OC(C)C2)c([N+](=O)[O-])n1 (configuration not stated) ?
PGC1a acetyl up: -42.8

What do the screens show for `CCOC(=O)c1ccccc1NS(=O)(=O)c1ccc(OCC)cc1`?
PGC1a acetyl up: inconclusive; G6PC hep suppr: 17.3; Hep PCK1 suppr: 49.9; PGC1a hep suppr: 69.9

What do the screens show for `O=C1CCCc2ccccc2N1Cc1ccc(Cl)cc1Cl`?
PGC1a acetyl up: -56.0

Results for COc1ccc(CCNC(=O)c2cc(-c3ccco3)on2)cc1OC ?
PGC1a acetyl up: 87.4*; G6PC hep suppr: -12.0; Hep PCK1 suppr: -7.11; PGC1a hep suppr: inconclusive

What do the screens show for `Cc1ccc(S(=O)(=O)N(Cc2ccc(F)cc2)Cc2ccco2)cc1`?
PGC1a acetyl up: 70.7*; G6PC hep suppr: 0.1; Hep PCK1 suppr: 30.6; PGC1a hep suppr: inconclusive

What do the screens show for `CC(C)CC(NC(=O)c1ccc(Cl)cc1)C(=O)OCC(=O)c1ccc2c(c1)NC(=O)CO2` (configuration not stated)?
PGC1a acetyl up: -56.7

What do the screens show for `CCCCCCNC(=O)O[C@@]12CN(S(=O)(=O)c3ccc(C)cc3)C[C@]1(O)Cn1c(=O)n(CCCCCC)c(=O)n1C2`?
PGC1a acetyl up: -68.9

How did O=C(CN1CCC(Cn2cnc3ccccc32)CC1)NCc1ccco1 do in these assays?
G6PC hep suppr: 1.2; Hep PCK1 suppr: -2.36; PGC1a hep suppr: 14.0

Results for CN1/C(=C\C(=O)c2cccc(S(=O)(=O)N3CCCCC3)c2)C(C)(C)c2ccccc21 ?
PGC1a acetyl up: -40.5

How did Oc1ccc(C=Nc2ccc(N3CCOCC3)cc2)c(O)c1 do in these assays?
PGC1a acetyl up: -64.2

Results for CC(C)NC(=O)Nc1ccc2c(c1)C(=O)N([C@@H](C)CO)C[C@H](C)[C@@H](CN(C)C(=O)CCC(F)(F)F)OCCCC[C@@H](C)O2 ?
PGC1a acetyl up: -45.6

Results for O=C(Nc1ccc(F)cc1)N1CCN(c2nc3ccccc3s2)CC1 ?
PGC1a acetyl up: inconclusive; G6PC hep suppr: -42.3; Hep PCK1 suppr: inconclusive; PGC1a hep suppr: 41.6

What do the screens show for `COCCNC(=O)c1ccc(C)cc1C`?
PGC1a acetyl up: -44.3

What do the screens show for `COc1ccc(C2CC(=O)N(C)c3ccccc3S2)cc1` (configuration not stated)?
PGC1a acetyl up: -41.1; G6PC hep suppr: 39.2; Hep PCK1 suppr: 44.5; PGC1a hep suppr: 57.1

What do the screens show for `Cc1c(NC(=O)c2ccccc2NS(=O)(=O)c2ccc(Br)cc2)c(=O)n(-c2ccccc2)n1C`?
PGC1a acetyl up: -42.1

How did Cc1cc(C)n(-c2ccc(Cl)c(C(=O)OCC(N)=O)n2)n1 do in these assays?
PGC1a acetyl up: -45.6

Results for CN(C)CCNc1oc(COc2ccc(-c3ccccc3)cc2)nc1C#N ?
PGC1a acetyl up: -58.5

How did COc1ccc2nc3cc(Cl)ccc3c(Nc3cc(CN4CCCC4)c(O)c(CN4CCCC4)c3)c2n1 do in these assays?
PGC1a acetyl up: -71.7

How did O=C(c1ccco1)N1CCN(c2nnc(-c3ccccc3)c3ccccc23)CC1 do in these assays?
PGC1a acetyl up: inconclusive; G6PC hep suppr: 43.1; Hep PCK1 suppr: 17.8; PGC1a hep suppr: inconclusive

Results for COc1ccc(S(=O)(=O)Nc2ccc3c(c2)C(=O)N([C@@H](C)CO)C[C@@H](C)[C@H](CN(C)S(=O)(=O)c2ccc(Cl)cc2)OCCCC[C@H](C)O3)cc1 ?
PGC1a acetyl up: -49.3; G6PC hep suppr: 160.8; Hep PCK1 suppr: 73.4; PGC1a hep suppr: 67.4

Results for Cc1ccc(NC(=O)c2c(C(F)(F)F)nn(C)c2SCc2ccc(Cl)cc2)cc1C ?
PGC1a acetyl up: inconclusive; G6PC hep suppr: 13.6[8 µM]; Hep PCK1 suppr: 249; PGC1a hep suppr: 139.2

Results for O=C(NN=C1c2ccccc2-c2ccccc21)c1ccccc1Br ?
PGC1a acetyl up: -66.1

What do the screens show for `Cc1ccc(CNC(=O)c2ccc(CS(=O)(=O)c3ccccc3)o2)cc1`?
PGC1a acetyl up: -43.9

Results for CC(=O)Nc1nonc1-c1nc2ccccc2n1Cc1ccccc1 ?
PGC1a acetyl up: 61.4*; G6PC hep suppr: -7.0; Hep PCK1 suppr: 11.4; PGC1a hep suppr: inconclusive

Results for Cc1ccc(NC(=O)c2ccc(NCC3CCCO3)c([N+](=O)[O-])c2)cc1Cl (configuration not stated) ?
PGC1a acetyl up: -43.3

What do the screens show for `Nc1ncnc(NCc2ccc(F)cc2)c1[N+](=O)[O-]`?
PGC1a acetyl up: -49.7

Results for O=P(CCCCCCCCCP(=O)(c1ccccc1)c1ccccc1)(c1ccccc1)c1ccccc1 ?
PGC1a acetyl up: -78.3

How did CCO[C@H]1OC(C(=O)N2CCCCCCC2)=C[C@@H](C2CCCCC2)[C@@H]1CCCO do in these assays?
PGC1a acetyl up: 83.5*; G6PC hep suppr: -1.5; Hep PCK1 suppr: 62.5; PGC1a hep suppr: 50.8

What do the screens show for `COc1ccc(NC(=O)[C@H](Cc2c[nH]c3ccccc23)NC(=O)[C@@H]2Cc3ccccc3CN2)cc1`?
PGC1a acetyl up: -63.5

What do the screens show for `O=C(C1CCC1)N1CCN(S(=O)(=O)c2ccccc2)CC1`?
PGC1a acetyl up: inconclusive; G6PC hep suppr: 11.1; Hep PCK1 suppr: 1.22; PGC1a hep suppr: 118.5

How did CCCNC(=O)N(C)C[C@H]1Oc2cc(C#CC(C)C)ccc2S(=O)(=O)N([C@@H](C)CO)C[C@H]1C do in these assays?
PGC1a acetyl up: -51.4

What do the screens show for `O=C(Nc1cccnc1)c1ccc(Br)s1`?
PGC1a acetyl up: inconclusive; G6PC hep suppr: -7.9; Hep PCK1 suppr: 26.8; PGC1a hep suppr: 47.0
